Results on nine compounds are retold here after ChEMBL document CHEMBL1138573, “Synthesis and molluscicidal activity of some new thiophene, thiadiazole and pyrazole derivatives” (2009).

Holding throughout (assay type): functional
In test [1] the test system is Biomphalaria alexandrina. Description: Molluscicidal activity against Biomphalaria alexandrina assessed as number of dead snail per 10 snails at 6 ppm after 24 hrs. In short, it runs like this:
(§1)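 Field-collected B. alexandrina snails held 45 days in the lab, fed daily on lettuce, and checked free of parasitic infection. Compound mixed with a few drops of Tween 20, then suspended in untreated raw River Nile water at seven concentrations of 4–16 ppm, in aerated glass jars. Ten snails of similar size (ca. 7 mm) per jar, kept 24 h at ambient temperature. Run three times and the mean number killed taken. LC50 and LC90 were derived from this mortality. Control was water with Tween 20. Follows WHO guidelines.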

The subject of test [2] is Biomphalaria alexandrina. Description: Molluscicidal activity against Biomphalaria alexandrina assessed as number of dead snail per 10 snails at 16 ppm after 24 hrs. In a few lines:
as §1

The test system of test [3] is Biomphalaria alexandrina. Description: Molluscicidal activity against Biomphalaria alexandrina assessed as number of dead snail per 10 snails at 14 ppm after 24 hrs. In short, it runs like this: as §1
The subject of test [4] is Biomphalaria alexandrina. Description: Molluscicidal activity against Biomphalaria alexandrina assessed as number of dead snail per 10 snails at 12 ppm after 24 hrs. In a few lines: as §1
In test [5] the test system is Biomphalaria alexandrina. Description: Molluscicidal activity against Biomphalaria alexandrina assessed as number of dead snail per 10 snails at 4 ppm after 24 hrs. In short, it runs like this:
as §1

Test [6] deals with Biomphalaria alexandrina. Description: Molluscicidal activity against Biomphalaria alexandrina assessed as number of dead snail per 10 snails at 8 ppm after 24 hrs. In a few lines:
as §1

The test system of test [7] is Biomphalaria alexandrina. Description: Molluscicidal activity against Biomphalaria alexandrina assessed as number of dead snail per 10 snails at 10 ppm after 24 hrs. In short, it runs like this:
as §1

Test [8] has as its system Biomphalaria alexandrina. Description: Molluscicidal activity against Biomphalaria alexandrina after 24 hrs. As to conditions: for LC50: Biomphalaria alexandrina, 24 h. In short, it runs like this: as §1

In brackets after ≈: the same amount, converted by molar mass.

As to `CC(=O)/C(C(=O)c1ccccc1)=C1/SC(C(=O)c2ccccc2)=NN1c1ccc(C)cc1`, the Activity in the test on Biomphalaria alexandrina [1] was 3; in the test with Biomphalaria alexandrina [2], 10; in the test on Biomphalaria alexandrina [3] it was 10; with Biomphalaria alexandrina [4], 10; in the test with Biomphalaria alexandrina [5] it was 2; in the test on Biomphalaria alexandrina [6], 5. The Activity in the test with Biomphalaria alexandrina [7] is 8. This compound also yielded an LC90 in the test on Biomphalaria alexandrina [8] of 9 ppm. For the same compound, the LC50 (in general, the concentration lethal to half of the exposed cells or organisms) with Biomphalaria alexandrina [8] was found to be 5.5 mg/L (≈ 12.5 µM).
As to `COc1ccc(N2N=C(C(=O)c3ccccc3)S/C2=C(/C(C)=O)C(=O)c2ccccc2)cc1`, the Activity with Biomphalaria alexandrina [1] turned out to be 3; in the test with Biomphalaria alexandrina [2], 10; with Biomphalaria alexandrina [3] it was 10; in the test with Biomphalaria alexandrina [4], 10; in the test on Biomphalaria alexandrina [5], 1; in the test with Biomphalaria alexandrina [6] it was 4. In addition, the Activity in the test with Biomphalaria alexandrina [7] is listed as 7. In the test with Biomphalaria alexandrina [8], this compound showed an LC90 of 11 ppm. In addition, the LC50 in the test with Biomphalaria alexandrina [8] is 6 mg/L (≈ 13.1 µM).
Turning to `Cc1n[nH]c(Nc2ccccc2)c1C(=O)c1ccccc1`, the Activity with Biomphalaria alexandrina [1] was 3; with Biomphalaria alexandrina [2], 10; in the test on Biomphalaria alexandrina [3] it was 10; in the test with Biomphalaria alexandrina [4], 9; with Biomphalaria alexandrina [5], 1; in the test on Biomphalaria alexandrina [6], 4. For the same compound, in the test on Biomphalaria alexandrina [7], the Activity turned out to be 8. In the test with Biomphalaria alexandrina [8], this compound displayed an LC90 of 18 ppm. The LC50 with Biomphalaria alexandrina [8] was 13 mg/L (≈ 46.9 µM).
Regarding `O=C(Nc1cc(Cl)c([N+](=O)[O-])cc1Cl)c1ccccc1O`, in the test with Biomphalaria alexandrina [8], the LC100 came to 1 ppm.
Consider `CCOC(=O)c1sc(Nc2ccccc2)c(C(=O)c2ccccc2)c1C`, for which the Activity in the test on Biomphalaria alexandrina [1] is recorded as 1; with Biomphalaria alexandrina [2] it was 10; in the test on Biomphalaria alexandrina [3], 4; with Biomphalaria alexandrina [4], 2; in the test with Biomphalaria alexandrina [5], 0; in the test with Biomphalaria alexandrina [6], 1. In addition, in the test on Biomphalaria alexandrina [7], the Activity stood at 2. The same compound showed an LC90 with Biomphalaria alexandrina [8] of 20 ppm. For the same compound, in the test with Biomphalaria alexandrina [8], the LC50 came out at 18 mg/L (≈ 49.3 µM).
`CC(=O)/C(C(=O)c1ccccc1)=C1/SC(C(=O)c2ccccc2)=NN1c1ccccc1`: the Activity in the test on Biomphalaria alexandrina [1] is listed as 2; in the test on Biomphalaria alexandrina [2], 10; in the test with Biomphalaria alexandrina [3], 10; with Biomphalaria alexandrina [4], 9; in the test with Biomphalaria alexandrina [5] it was 2; in the test with Biomphalaria alexandrina [6] it was 4. Besides, the Activity in the test on Biomphalaria alexandrina [7] is given as 6. For the same compound, the LC90 in the test on Biomphalaria alexandrina [8] came to 10 ppm. Moreover, in the test with Biomphalaria alexandrina [8], the median lethal concentration (LC50) amounted to 8 mg/L (≈ 18.8 µM).
In the case of `CC(=O)c1sc(Nc2ccccc2)c(C(=O)c2ccccc2)c1C`, the Activity in the test with Biomphalaria alexandrina [1] came to 3; with Biomphalaria alexandrina [2], 10; with Biomphalaria alexandrina [3], 10; with Biomphalaria alexandrina [4] it was 8; in the test with Biomphalaria alexandrina [5], 1; in the test on Biomphalaria alexandrina [6] it was 5. In addition, the Activity with Biomphalaria alexandrina [7] turned out to be 8. The same compound came in with an LC90 with Biomphalaria alexandrina [8] of 22 ppm. The median lethal concentration (LC50) with Biomphalaria alexandrina [8] was found to be 16 mg/L (≈ 47.7 µM).
`Cc1c(C(=O)c2ccccc2)sc(Nc2ccccc2)c1C(=O)c1ccccc1`: the Activity in the test with Biomphalaria alexandrina [1] was found to be 4; in the test with Biomphalaria alexandrina [2], 10; with Biomphalaria alexandrina [3] it was 10; in the test with Biomphalaria alexandrina [4], 9; in the test on Biomphalaria alexandrina [5], 1; in the test with Biomphalaria alexandrina [6], 5. Also, the Activity in the test with Biomphalaria alexandrina [7] is recorded as 6. This compound registered an LC90 in the test with Biomphalaria alexandrina [8] of 20 ppm. In the test with Biomphalaria alexandrina [8], the 50% lethal concentration (LC50) was determined as 15.6 mg/L (≈ 39.2 µM).
As for `Cc1c(C(=O)O)sc(Nc2ccccc2)c1C(=O)c1ccccc1`, the Activity in the test on Biomphalaria alexandrina [1] was determined as 2; with Biomphalaria alexandrina [2], 10; in the test on Biomphalaria alexandrina [3] it was 8; with Biomphalaria alexandrina [4], 6; in the test on Biomphalaria alexandrina [5], 1; with Biomphalaria alexandrina [6], 3. In the test with Biomphalaria alexandrina [7], the Activity is reported as 5. In the test on Biomphalaria alexandrina [8], this compound gave an LC90 of 23 ppm. The compound further gave a 50% lethal concentration (LC50) in the test on Biomphalaria alexandrina [8] of 19 mg/L (≈ 56.3 µM).
